Measurements taken from ChEMBL document CHEMBL1131070, “Synthesis and antiallergic activity of dimethyl-2-(phenylcarbamoyl)ethylsulfonium p-toluenesulfonate derivatives” (J Med Chem, 1998).

How the values were obtained:
Rattus norvegicus [1] = test: Inhibition of the homologous passive cutaneous anaphylaxis (PCA) in rat, administered at a dose of 50 mg/kg intraperitoneally; format: functional; conditions: ip, route intraperitoneal
How it was run: (§1)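 Rat anti-DNP-As serum (raised with DNP-coupled ascaris plus killed Bordetella pertussis; titer about 1:256 by 48-h PCA) diluted 20-fold in 0.9% saline, given intradermally as 0.1 mL at three shaved-back sites of normal rats, with saline on the other side. After 48 h, 1.0 mL of 0.25% Evans blue containing 2.0 mg of antigen given iv. Read-out is % inhibition ± SD.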

Rattus norvegicus [2] = test: Inhibition of homologous Passive Cutaneous Anaphylaxis in rat, following 20 mg/kg i.p. administration.; format: functional; conditions: po, in the assay text read “p.o.” for “i.p.”; how it was run: as §1
Rattus norvegicus [3] = test: Inhibitory activity against the homologous Passive Cutaneous Anaphylaxis (PCA) in rat, administered at a dose of 20 mg/kg perorally; format: functional; conditions: route oral; how it was run: as §1
[4] = Lethal dose (LD50) determined in male ddY mice; format: toxicity; conditions: mouse, in vivo
How it was run: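 Acute toxicity by the up-down method, five animals per determination, with LD50 reported in mg/kg.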

Rattus norvegicus [5] = test: Inhibitory activity against the homologous Passive Cutaneous Anaphylaxis (PCA) in rat, administered at a dose of 50 mg/kg perorally; format: functional; conditions: route oral; how it was run: as §1
Rattus norvegicus [6] = test: Inhibitory activity against the homologous Passive Cutaneous Anaphylaxis (PCA) in rat, administered at a dose of 100 mg/kg intraperitoneally; format: functional; conditions: ip, route intraperitoneal; how it was run: as §1

**Q.** For C[S+](C)CCC(=O)Nc1ccc(C(F)(F)F)cc1, which inhibition in vivo at 50 mg/kg (Rattus norvegicus [1]) is on record?
**A.** -10.3%

**Q.** And the inhibition in vivo at 20 mg/kg (Rattus norvegicus [2])?
**A.** -7.8%

**Q.** Which inhibition in vivo at 50 mg/kg (Rattus norvegicus [1]) does the source give for C[S+](C)CCC(=O)Nc1ccc(CC(=O)O)cc1 here?
**A.** 25.5%

**Q.** And the inhibition in vivo at 20 mg/kg (Rattus norvegicus [2])?
**A.** 14.9%

**Q.** For CCOCC(COc1cccc(NC(=O)CC[S+](C)C)c1)OC(C)=O (centres undefined), which inhibition in vivo at 50 mg/kg (Rattus norvegicus [1]) is on record?
**A.** 17.7%

**Q.** And the inhibition in vivo at 20 mg/kg (Rattus norvegicus [2])?
**A.** 18.2%

**Q.** Which inhibition in vivo at 50 mg/kg (Rattus norvegicus [1]) does the source give for CCOCC(COc1ccc(NC(=O)CC[S+](C)C)cc1)OC(C)=O (centres undefined) here?
**A.** 30.2%

**Q.** And the inhibition in vivo at 20 mg/kg (Rattus norvegicus [2])?
**A.** 35.1%

**Q.** With C[S+](C)CCC(=O)Nc1ccc(OCC(O)COC2CCCCC2)cc1 (centres undefined) as the molecule, how does the inhibition in vivo at 50 mg/kg (Rattus norvegicus [1]) read?
**A.** -7.4%

**Q.** What about the inhibition in vivo at 20 mg/kg (Rattus norvegicus [2]) of the same molecule?
**A.** 10.2%

**Q.** Which results are given for CCOCC(COc1ccc(NC(=O)CC[S+](C)C)cc1)OCC (centres undefined)?
**A.** inhibition in vivo at 50 mg/kg (Rattus norvegicus [1]): 5.1%; inhibition in vivo at 20 mg/kg (Rattus norvegicus [2]): 0.1%

**Q.** With C[S+](C)CCC(=O)Nc1ccc(OCC(O)CO)cc1.Cc1ccc(S(=O)(=O)[O-])cc1 (centres undefined) as the molecule, how does the inhibition in vivo at 20 mg/kg (Rattus norvegicus [3]) read?
**A.** 1.4%

**Q.** What about the LD50 [4] of the same molecule?
**A.** 1040 mg/kg

**Q.** And the inhibition in vivo at 50 mg/kg (Rattus norvegicus [5])?
**A.** 18.6%

**Q.** And the inhibition in vivo at 50 mg/kg (Rattus norvegicus [1])?
**A.** 34.9%

**Q.** What about the inhibition in vivo at 20 mg/kg (Rattus norvegicus [2]) of the same molecule?
**A.** 38.7%

**Q.** Which inhibition in vivo at 50 mg/kg (Rattus norvegicus [1]) does the source give for Cc1ccc(NC(=O)CC[S+](C)C)cc1 here?
**A.** 22%

**Q.** What about the inhibition in vivo at 20 mg/kg (Rattus norvegicus [2]) of the same molecule?
**A.** 18.9%

**Q.** Which results are given for CCCCOCC(O)COc1ccc(NC(=O)CC[S+](C)C)cc1 (centres undefined)?
**A.** inhibition in vivo at 50 mg/kg (Rattus norvegicus [1]): 4.4%; inhibition in vivo at 20 mg/kg (Rattus norvegicus [2]): 7.9%

**Q.** For C[S+](C)CCC(N)=O, which inhibition in vivo at 100 mg/kg (Rattus norvegicus [6]) is on record?
**A.** 13.7%

**Q.** And the inhibition in vivo at 50 mg/kg (Rattus norvegicus [1])?
**A.** 2.4%

**Q.** With CCCOCC(O)COc1ccc(NC(=O)CC[S+](C)C)cc1 (centres undefined) as the molecule, how does the inhibition in vivo at 50 mg/kg (Rattus norvegicus [1]) read?
**A.** 13.8%

**Q.** What about the inhibition in vivo at 20 mg/kg (Rattus norvegicus [2]) of the same molecule?
**A.** 16.3%

**Q.** Which results are given for COCC(O)COc1ccc(NC(=O)CC[S+](C)C)cc1 (centres undefined)?
**A.** inhibition in vivo at 50 mg/kg (Rattus norvegicus [1]): 24.8%; inhibition in vivo at 20 mg/kg (Rattus norvegicus [2]): 17.7%

**Q.** For C[S+](C)CCC(=O)Nc1ccc(OCC(O)COc2ccccc2)cc1 (centres undefined), which inhibition in vivo at 50 mg/kg (Rattus norvegicus [1]) is on record?
**A.** 4.6%

**Q.** What about the inhibition in vivo at 20 mg/kg (Rattus norvegicus [2]) of the same molecule?
**A.** 14.4%

**Q.** Which inhibition in vivo at 50 mg/kg (Rattus norvegicus [1]) does the source give for C[S+](C)CCC(=O)Nc1ccc(O)cc1 here?
**A.** 9.7%

**Q.** What about the inhibition in vivo at 20 mg/kg (Rattus norvegicus [2]) of the same molecule?
**A.** 21.9%

**Q.** What does the source list for C[S+](C)CCC(=O)Nc1ccccc1?
**A.** inhibition in vivo at 100 mg/kg (Rattus norvegicus [6]): 27.1%; inhibition in vivo at 50 mg/kg (Rattus norvegicus [1]): -8.3%

**Q.** What does the source list for C[S+](C)CCC(=O)Nc1ccc(F)cc1?
**A.** inhibition in vivo at 50 mg/kg (Rattus norvegicus [1]): 1.2%; inhibition in vivo at 20 mg/kg (Rattus norvegicus [2]): 4%

**Q.** Which LD50 [4] does the source give for CCCOc1ccc(NC(=O)CC[S+](C)C)cc1.Cc1ccc(S(=O)(=O)[O-])cc1 here?
**A.** 97 mg/kg

**Q.** What about the inhibition in vivo at 50 mg/kg (Rattus norvegicus [1]) of the same molecule?
**A.** 29.8%

**Q.** And the inhibition in vivo at 20 mg/kg (Rattus norvegicus [2])?
**A.** 13.8%

**Q.** Which inhibition in vivo at 50 mg/kg (Rattus norvegicus [1]) does the source give for C[S+](C)CCC(=O)Nc1ccc(Cl)cc1 here?
**A.** 0.3%

**Q.** What about the inhibition in vivo at 20 mg/kg (Rattus norvegicus [2]) of the same molecule?
**A.** -0.2%

**Q.** With C[S+](C)CCC(=O)Nc1ccc(OCCCO)cc1.Cc1ccc(S(=O)(=O)[O-])cc1 as the molecule, how does the LD50 [4] read?
**A.** 324 mg/kg

**Q.** Which results are given for COCC(COc1ccc(NC(=O)CC[S+](C)C)cc1)OC (centres undefined)?
**A.** inhibition in vivo at 50 mg/kg (Rattus norvegicus [1]): 10.5%; inhibition in vivo at 20 mg/kg (Rattus norvegicus [2]): 17.9%

**Q.** With CCOCC(O)COc1ccc(NC(=O)CC[S+](C)C)cc1 (centres undefined) [SUPLATAST TOSILATE] as the molecule, how does the inhibition in vivo at 50 mg/kg (Rattus norvegicus [1]) read?
**A.** 35.5%

**Q.** What about the inhibition in vivo at 20 mg/kg (Rattus norvegicus [2]) of the same molecule?
**A.** 28.9%

**Q.** Which inhibition in vivo at 50 mg/kg (Rattus norvegicus [1]) does the source give for COc1ccc(NC(=O)CC[S+](C)C)cc1 here?
**A.** 17.4%

**Q.** What about the inhibition in vivo at 20 mg/kg (Rattus norvegicus [2]) of the same molecule?
**A.** -4.4%

**Q.** What does the source list for CC(=O)c1ccc(NC(=O)CC[S+](C)C)cc1?
**A.** inhibition in vivo at 50 mg/kg (Rattus norvegicus [1]): 25.1%; inhibition in vivo at 20 mg/kg (Rattus norvegicus [2]): 9%

**Q.** For CC(O)COc1ccc(NC(=O)CC[S+](C)C)cc1.Cc1ccc(S(=O)(=O)[O-])cc1 (centres undefined), which LD50 [4] is on record?
**A.** 495 mg/kg

**Q.** What does the source list for CCOCC(COc1ccccc1NC(=O)CC[S+](C)C)OC(C)=O (centres undefined)?
**A.** inhibition in vivo at 50 mg/kg (Rattus norvegicus [1]): 20%; inhibition in vivo at 20 mg/kg (Rattus norvegicus [2]): -2%

**Q.** Which inhibition in vivo at 100 mg/kg (Rattus norvegicus [6]) does the source give for C[S+](C)CCC(=O)NC1CCCCC1 here?
**A.** 17%

**Q.** And the inhibition in vivo at 50 mg/kg (Rattus norvegicus [1])?
**A.** 9%
